Assay results as given in ChEMBL document CHEMBL1121446, “Quantitative structure-pharmacokinetic relationships derived on antibacterial sulfonamides in rats and its comparison to quantitative structure-activity relationships” (J Med Chem, 1980).

How the values were obtained:
[1] = Half life in rat; type: ADME, organism-based; conditions: in vivo
Outline: (§1)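 Male Sprague-Dawley rats received the SA sodium salt, 50 mg/kg, into the tail vein within 1 min. Tail-artery blood was sampled over time and plasma separated by centrifugation. Unmetabolized and total SA were assayed by modified Bratton-Marshall before and after hydrolysis of N4 metabolites. ke (or kC,U for unchanged drug) was obtained by computer fitting to a one-compartment model. Vc = dose / extrapolated initial plasma concentration.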

[2] = Total clearance from the body in rat; type: ADME, organism-based; conditions: in vivo, read-out: ClT
Rattus norvegicus [3] = organism: Rattus norvegicus; assay: Apparent volume of distribution was determined in rat; type: ADME, organism-based; conditions: in vivo; outline: as §1
Rattus norvegicus [4] = organism: Rattus norvegicus; assay: Affinity for protein binding expressed as association constant in fresh rat serum; type: ADME, organism-based
Outline: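 Sulfapyridines added to freshly prepared rat serum at 100-600 µmol/L in 100 µmol/L steps. Samples ultracentrifuged 10 h at 45000 rpm (g = 150000), 37 °C. Unbound drug in the top protein-free layer measured photometrically by Bratton-Marshall. Total drug measured before centrifugation, with controls correcting for sedimentation of unbound drug. Bound = total − free; Kassoc from a Scatchard plot.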

[5] = Acid dissociation constant; type: ADME
Outline: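 pKa of the sulfapyridine acidic NH measured spectrophotometrically.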

[6] = Overall elimination rate in rat; type: ADME, organism-based; conditions: in vivo, read-out: ke (converted); outline: as §1
[7] = Renal clearance from the body in rat; type: ADME, organism-based, Kidney; conditions: in vivo, read-out: CL_renal
Outline: (§2)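 Drug solutions were infused into rats at 1.9 mL/h, with plasma and urine concentrations measured simultaneously over time. Clearance = urine concentration × urine volume per minute / plasma concentration. Inulin and PAH clearances were also determined. Urine pH was set with NH4Cl (pH 5-6) or NaHCO3 (pH 7.8), compared with normal pH 6.8.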

Rattus norvegicus [8] = organism: Rattus norvegicus; assay: Metabolic clearance from the body in rat; type: ADME, organism-based; conditions: in vivo
Outline: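 Metabolic clearance calculated as total clearance minus renal clearance. Plasma levels were measured before and after hydrolysis of N4-acetyl metabolites.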

[9] = First order rate of elimination of unchanged drug in rat; type: ADME, organism-based; conditions: in vivo, read-out: kC,U (converted); outline: as §1
[10] = Renal clearance from the body; type: ADME, organism-based, Kidney; conditions: in vivo; read-out: CL_renal; outline: as §2
[11] = Half life was determined; type: ADME; conditions: rat

| Structure (SMILES) | half-life [1] [h] | clearance [2] [mL/min] | Vc (Rattus norvegicus [3]) [mL] | K ass (Rattus norvegicus [4]) | pKa [5] | k el [6] [s⁻¹] | CL renal [7] [mL/min] | ClM (Rattus norvegicus [8]) [mL/min] | k el [9] [s⁻¹] | CL renal [10] [mL/min] | half-life [11] [h] |
| --- | --- | --- | --- | --- | --- | --- | --- | --- | --- | --- | --- |
| Cc1ccnc(NS(=O)(=O)c2ccc(N)cc2)c1 | 1.19 | 1.38 | 142.8 | 6606 l M-1 | 9.01 | 0.000161 | – | – | – | – | – |
| Cc1cc(C)nc(NS(=O)(=O)c2ccc(N)cc2)c1 | 1.2 | 1.76 | 183 | 5495 l M-1 | 9.54 | 0.00016 | 1.28 | 0.48 | 0.000117 | – | – |
| Nc1ccc(S(=O)(=O)Nc2ncc(Br)cc2Br)cc1 | 21.6 | 0.048 | 90.3 | 13800 l M-1 | 5.78 | 8.89e-06 | – | 0.02 | 5.56e-06 | 0.03 | – |
| Nc1ccc(S(=O)(=O)Nc2ncc(Cl)cc2Cl)cc1 | 21.6 | 0.05 | 99.2 | 12706 l M-1 | 5.98 | 8.89e-06 | 0.05 | 0.03 | 8.33e-06 | – | – |
| Cc1cccc(NS(=O)(=O)c2ccc(N)cc2)n1 | – | 1.04 | 168.6 | 5129 l M-1 | 9.2 | 0.000102 | – | – | – | – | 1.88 |
| Nc1ccc(S(=O)(=O)Nc2ccc(Br)cn2)cc1 | 24.8 | 0.116 | 247.1 | – | 6.98 | 7.78e-06 | 0.04 | 0.07 | 2.78e-06 | – | – |
| Nc1ccc(S(=O)(=O)Nc2ccc(Cl)cn2)cc1 | 21.6 | 0.099 | 185.5 | 25703 l M-1 | 7.04 | 8.89e-06 | 0.06 | 0.04 | 5.56e-06 | – | – |
| Cc1ccc(NS(=O)(=O)c2ccc(N)cc2)nc1 | 2.36 | 1.15 | 234 | 9183 l M-1 | 8.95 | 8.17e-05 | – | – | – | – | – |
| N#Cc1cccnc1NS(=O)(=O)c1ccc(N)cc1 | 1.44 | 0.77 | 96.7 | 1820 l M-1 | 5.25 | 0.000133 | – | – | – | – | – |
| Cc1cnc(NS(=O)(=O)c2ccc(N)cc2)c(C#N)c1 | 2.18 | 0.47 | 89.7 | 10965 l M-1 | 5.35 | 8.83e-05 | – | – | – | – | – |
| COc1cccnc1NS(=O)(=O)c1ccc(N)cc1 | 1.27 | 0.91 | 100.3 | 2399 l M-1 | 8.07 | 0.000151 | – | – | – | – | – |
| Cc1cccnc1NS(=O)(=O)c1ccc(N)cc1 | 1.29 | 1.17 | 131 | 1622 l M-1 | 8.74 | 0.000149 | – | – | – | – | – |
| Nc1ccc(S(=O)(=O)Nc2ccc([N+](=O)[O-])cn2)cc1 | 16.5 | 0.135 | 192.8 | 20417 l M-1 | 5.56 | 1.17e-05 | – | – | – | – | – |
| CN(C)c1ccc(NS(=O)(=O)c2ccc(N)cc2)nc1 | 2.08 | 0.62 | 111.2 | 8511 l M-1 | 9.21 | 9.25e-05 | 0.43 | 0.19 | 6.39e-05 | – | – |
| Cc1cc(Br)cnc1NS(=O)(=O)c1ccc(N)cc1 | 8.15 | 0.2 | 142.6 | 5888 l M-1 | 7.19 | 2.36e-05 | – | – | – | – | – |
| CCOc1cccnc1NS(=O)(=O)c1ccc(N)cc1 | 1.4 | 0.81 | 98.3 | 4169 l M-1 | 8.2 | 0.000138 | – | – | – | – | – |
| Nc1ccc(S(=O)(=O)Nc2ncccc2Cl)cc1 | 8.66 | 0.2 | 147.5 | 13441 l M-1 | 6.8 | 2.22e-05 | – | – | – | – | – |
| Cc1cc(Cl)cnc1NS(=O)(=O)c1ccc(N)cc1 | 8.15 | 0.195 | 137.9 | – | 7.26 | 2.36e-05 | – | – | – | – | – |
| Nc1ccc(S(=O)(=O)Nc2ccccn2)cc1 [SULFAPYRIDINE] | 1.47 | 1.79 | 229 | 4592 l M-1 | 8.54 | 0.000131 | 1.33 | 0.46 | 9.72e-05 | – | – |
